These results are taken from PMC3687671 (British Journal of Pharmacology, 2013).

Assay [1] concerns the target human CSE (Homo sapiens, UniProt P32929). The assay is described as follows: H2S production by purified recombinant GST-CSE. It counts as biochemical. The conditions noted are these: for IC50: 10 μM PLP, 1 mM L-cys, inhibitor added 15 min before L-cys, 60 min, 37°C. In outline:
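Human CSE was made as a GST fusion in E. coli BL21(DE3) Codon Plus (0.1 mM IPTG, overnight at 18°C) and GSH-affinity purified. Each 100 μL reaction held 5 μg enzyme, 0.01 mM PLP, 1 mM L-cys and 50 mM sodium phosphate pH 8.2. Test compound was preincubated 15 min before L-cys, then 60 min at 37°C. ZnAc then TCA; methylene blue absorbance at 655 nm read against H2S calibration; n = 9.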

The target of assay [2] is T1, human CBS (Homo sapiens, UniProt P35520).
T1 sequence (P35520 1-551): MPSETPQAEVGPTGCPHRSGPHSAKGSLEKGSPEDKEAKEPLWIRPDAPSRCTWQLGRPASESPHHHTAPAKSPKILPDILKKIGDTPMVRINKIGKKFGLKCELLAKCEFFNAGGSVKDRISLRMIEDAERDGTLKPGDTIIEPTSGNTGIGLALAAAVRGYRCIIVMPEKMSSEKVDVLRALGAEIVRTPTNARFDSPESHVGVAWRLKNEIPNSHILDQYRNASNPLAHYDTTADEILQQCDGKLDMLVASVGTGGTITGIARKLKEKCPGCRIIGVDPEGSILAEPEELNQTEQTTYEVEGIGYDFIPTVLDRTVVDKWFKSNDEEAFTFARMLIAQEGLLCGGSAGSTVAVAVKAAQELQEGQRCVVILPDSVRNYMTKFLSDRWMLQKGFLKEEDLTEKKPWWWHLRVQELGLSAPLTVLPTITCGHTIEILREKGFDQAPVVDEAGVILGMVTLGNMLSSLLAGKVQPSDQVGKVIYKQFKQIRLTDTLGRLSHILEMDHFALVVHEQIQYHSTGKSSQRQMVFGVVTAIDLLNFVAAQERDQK
The assay is described as follows: H2S production by purified recombinant GST-CBS. The assay is classed as biochemical. In outline: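 Human CBS was expressed as an N-terminal GST fusion in E. coli BL21(DE3) Codon Plus (0.3 mM δ-ALA, 0.1 mM IPTG, overnight at 30°C) and purified by GSH affinity. Each 100 μL reaction held 5 μg enzyme, 0.01 mM PLP, 1 mM L-cys, 1 mM homocysteine and 50 mM sodium phosphate pH 8.2. Test compound went in 15 min before substrate, then 60 min at 37°C. Stopped with ZnAc/TCA; methylene blue A655 against H2S standard curve; n = 9.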

Assay [3] deals with rat aortic rings. The assay is described as follows: Isolated rat aortic ring assay. The conditions noted are these: cumulative concentration-response. In outline: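 Thoracic aortic rings (2–3 mm) from Sprague–Dawley rats (~300 g) were held in oxygenated Krebs–Henseleit at 37°C under 1 g resting tension, with isometric force recorded. Test compound was added 20 min before 1 μM phenylephrine. At the contraction plateau, cumulative L-cys concentration–response curves were run. At least four rings, each from a different rat; mean ± SEM.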

For orientation: IC50 means the concentration needed to halve the response being measured.

SMILES strings stand for the structures. Entries after “also recorded” stand apart in the source; their conditions may differ. Read-outs that look alike come from different tables or passages of the source.

Chain of human CSE (P32929 whole entry, the tested form may be a part): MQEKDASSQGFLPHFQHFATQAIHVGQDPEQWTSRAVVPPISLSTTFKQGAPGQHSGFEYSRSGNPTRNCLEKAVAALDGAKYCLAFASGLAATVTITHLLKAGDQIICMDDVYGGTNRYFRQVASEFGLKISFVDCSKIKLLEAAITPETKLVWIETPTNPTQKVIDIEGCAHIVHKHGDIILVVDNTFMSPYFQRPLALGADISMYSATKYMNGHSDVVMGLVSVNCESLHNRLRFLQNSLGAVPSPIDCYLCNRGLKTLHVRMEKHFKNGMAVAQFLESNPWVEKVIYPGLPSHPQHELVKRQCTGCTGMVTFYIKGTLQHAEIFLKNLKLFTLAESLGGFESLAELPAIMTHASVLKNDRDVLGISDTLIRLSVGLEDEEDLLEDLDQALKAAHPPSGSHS

With `NCCO/C=C/[C@H](N)C(=O)O` [AVG, aminoethoxyvinylglycine], the IC50 in assay [1] (CSE, IC50, 5 μg CSE) was 1 ± 0.1 µM. Besides, in assay [2] (up to 1 mM), the “Effect on CBS activity” value is recorded as “Neither PAG nor AVG had any effect on CBS activity; also recorded: failed to reduce CBS activity”.
Regarding `N[C@@H]1CON=C1O` [D-Cycloserine, D-cycloserine], the entries for the “CSE H2S production (% of control)” value in assay [1] (0.1 mM compound) and in assay [1] (1 mM compound) were 83.3 ± 19.2 % of control and 73.3 ± 18.6 % of control, respectively. For the same compound, the “Effect on CSE activity” value in assay [1] (1 mM) is given as “showed a tendency to reduce CSE activity”. The results for the “CBS H2S production (% of control)” value in assay [2] (0.1 mM compound) and in assay [2] (1 mM compound) were 94.2 ± 20.5 % of control and 80.6 ± 21.0 % of control, respectively.
Regarding `N[C@H](CS)C(=O)O` [D-cysteine], the “Relaxation of phenylephrine-contracted aortic rings” value in assay [3] was “but not D-cysteine, led to a concentration-dependent relaxation”.
Consider `CCN(CC)/[N+]([O-])=N/O.CCNCC` [DEA/NO, diethylamine NONOate], for which, in assay [1] (5 μM), the “Inhibition of CSE activity” value is listed as “did not inhibit CSE activity”. In addition, the “Maximal inhibition of CSE activity” value in assay [1] (250 μM) was 75%. Moreover, the “Effect on CSE activity” value in assay [1] (NO donor, concentration-response) is on record as “concentration dependently attenuated CSE activity”. Moreover, in assay [2] (NO donor, up to 250 μM), the “Effect on CBS activity” value is given as “did not affect CBS activity; also recorded: CBS was resistant”.
On to `NO` [HA, hydroxylamine], for which the “Inhibition of CSE activity” value was “approximately 60%” in assay [1] (5 μM) and “abolished CSE activity” in assay [1] (50 μM). Besides, the “Selectivity towards CSE versus CBS” value in assay [1] (IC50 CBS / IC50 CSE) stood at 60 fold. The half-inhibitory concentration (IC50) in assay [1] (read-out: CSE, IC50, 5 μg CSE) was determined as 4.83 ± 0.31 µM. Further, the “Inhibition of CBS” value in assay [2] (100 μM) is listed as “approximately 30%”.
For `NNC(=O)c1ccncc1` [Isoniazid, isoniazid], in assay [1] (0.1 mM compound), the “CSE H2S production (% of control)” value is on record as 93.3 ± 23.0 % of control. In assay [1] (1 mM), the “Effect on CSE activity” value is recorded as “showed a tendency to reduce CSE activity”. Moreover, the “CBS H2S production (% of control)” value is recorded as 86.4 ± 9.4 % of control in assay [2] (0.1 mM compound) and 88.4 ± 2.1 % of control in assay [2] (1 mM compound).
With `N[C@@H](CS)C(=O)O` [L-cys, L-cysteine], the “Relaxation of phenylephrine-contracted aortic rings” value in assay [3] was “led to a concentration-dependent relaxation”.
`C[Se]C[C@H](N)C(=O)O` [Methylseleno-cysteine, methylselenocysteine]: the “CSE H2S production (% of control)” value was 85.5 ± 4.4 % of control in assay [1] (0.1 mM compound) and 79.7 ± 4.3 % of control in assay [1] (1 mM compound). Besides, the “Effect on CSE activity” value in assay [1] (0.1 and 1 mM (Table 2)) is reported as “did not inhibit the activity of neither CBS nor CSE”. Besides, the “CBS H2S production (% of control)” value in assay [2] (0.1 mM compound) was 95.5 ± 2.1 % of control; in assay [2] (1 mM compound), 79.2 ± 5.1 % of control. The “Effect on CBS activity” value in assay [2] (0.1 and 1 mM (Table 2)) is “did not inhibit the activity of neither CBS nor CSE”.
Regarding `C#CCN(C)Cc1ccccc1` [Pargyline, pargyline], the “CSE H2S production (% of control)” value in assay [1] (0.1 mM compound) is listed as 96.7 ± 7.1 % of control; in assay [1] (1 mM compound), 81.7 ± 12.5 % of control. The “Effect on CSE activity” value in assay [1] (0.1 and 1 mM (Table 2)) is “failed to significantly reduce CSE or CBS activity”. For the same compound, the “CBS H2S production (% of control)” value in assay [2] (0.1 mM compound) is reported as 74.0 ± 12.8 % of control; in assay [2] (1 mM compound) it was 90.1 ± 14.3 % of control. Besides, in assay [2] (0.1 and 1 mM (Table 2)), the “Effect on CBS activity” value is on record as “failed to significantly reduce CSE or CBS activity”.
Take `C#CCOc1ccc(N)cc1C(=O)NCCCC` [Parsalmide]: the “CSE H2S production (% of control)” value is recorded as 86.7 ± 17.8 % of control in assay [1] (0.1 mM compound) and 76.7 ± 11.3 % of control in assay [1] (1 mM compound). In assay [1] (0.1 and 1 mM (Table 2)), the “Effect on CSE activity” value is given as “failed to significantly reduce CSE or CBS activity”. In addition, the “CBS H2S production (% of control)” value in assay [2] (0.1 mM compound) is 88.4 ± 7.4 % of control; in assay [2] (1 mM compound), 93.8 ± 9.9 % of control. Besides, the “Effect on CBS activity” value in assay [2] (0.1 and 1 mM (Table 2)) was “failed to significantly reduce CSE or CBS activity”.
Turning to `N[C@H](C(=O)O)C(F)(F)F` [Trifluoroalanine, trifluoroalanine], the IC50 in assay [1] (read-out: CSE, IC50, 5 μg CSE) amounted to 289 ± 7 µM. In addition, the “Potency on CBS relative to HA” value in assay [2] is on record as “fourfold”. For the same compound, the “Selectivity for CBS (fold lower IC50 for CBS versus CSE)” value in assay [2] (IC50 CSE / IC50 CBS) is reported as “fourfold”.
